Source: ChEMBL document CHEMBL5724801, “EUbOPEN Chemogenomics Library - Multiplex” (2024)
“And” between values parts separate entries of the source, which are not always exact repeats. Equal values may be shown once.

Experiments:
Assay type in all cases: toxicity, cell-based
[1] = system: HEK-293T; experiment: Multiplex assay against HEK293T; settings: human
Procedure, shortened: (§1)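 Live cells were stained at seeding with Hoechst33342, BioTracker Green Microtubule Cytoskeleton Dye, MitoTracker Red and Annexin V Alexa Fluor 680. Following compound addition, they were imaged on a CQ1 microscope at 37°C and 5% CO2 and gated by CellPathfinder machine learning into Hoechst high-intensity objects or normal cells, with normal cells split into healthy, pyknosed or fragmented nuclei and pyknosed cells into mitotic or apoptotic. Tubulin, mitochondrial-mass and membrane-permeability phenotypes are per cents of healthy-nucleus cells.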

[2] = system: U2OS; experiment: Multiplex assay against U2OS; settings: human; procedure, shortened: as §1
[3] = system: Fibroblast; experiment: Multiplex assay against human fibroblast; procedure, shortened: as §1
[4] = 12 h, 1 µM, compound concentration 1 uM
[5] = 12 h, 10 µM, compound concentration 10 uM
[6] = 24 h, 1 µM, compound concentration 1 uM
[7] = 24 h, 10 µM, compound concentration 10 uM
[8] = 48 h, 1 µM, compound concentration 1 uM
[9] = 48 h, 10 µM, compound concentration 10 uM

## Cc1cc(Nc2ncc(Cl)c(Nc3ccccc3S(=O)(=O)C(C)C)n2)c(OC(C)C)cc1C1CCNCC1 [CERITINIB]
[1]; [4]
  Population Apoptotic (%): 15.93% and 15.13%
  Population Fragmented Nuclei (%): 1.92% and 4.62%
  Population Hoechst High Intensity Objects (%): 1.88% and 0.76%
  Population Membrane Permeable-Phenotype (%): 1.35% and 0%
  Population Mitochondria Different-Phenotype (%): 32.43% and 80%
  Population Mitotic Cells (%): 84.07% and 84.87%
  Population Normal (%): 98.12% and 99.24%
  Population Pyknosed Nuclei (%): 69.73% and 91.54%
  Population Tubulin-Different-Phenotype (%): 50% and 80%
  Total Cell Count: 266 and 131
[1]; [5]
  Population Apoptotic (%): 30.99% and 76.42%
  Population Fragmented Nuclei (%): 1.54% and 6.06%
  Population Healthy Nuclei (%): 2.15% and 0.76%
  Population Hoechst High Intensity Objects (%): 1.22% and 0%
  Population Membrane Permeable-Phenotype (%): 0%
  Population Mitotic Cells (%): 69.01% and 23.58%
  Population Normal (%): 98.78% and 100%
  Population Pyknosed Nuclei (%): 96.31% and 93.18%
  Total Cell Count: 329 and 132
[1]; [6]
  Population Apoptotic (%): 45.74% and 45.87%
  Population Fragmented Nuclei (%): 2.55% and 3.68%
  Population Hoechst High Intensity Objects (%): 0% and 0.73%
  Population Membrane Permeable-Phenotype (%): 0%
  Population Mitochondria Different-Phenotype (%): 64.49% and 77.27%
  Population Mitotic Cells (%): 54.26% and 54.13%
  Population Normal (%): 100% and 99.27%
  Population Pyknosed Nuclei (%): 47.08% and 80.15%
  Population Tubulin-Different-Phenotype (%): 71.01% and 54.55%
  Total Cell Count: 274 and 137
[1]; [7]
  Population Apoptotic (%): 64.24% and 88.24%
  Population Fragmented Nuclei (%): 1.89% and 7.03%
  Population Healthy Nuclei (%): 2.84% and 0%
  Population Hoechst High Intensity Objects (%): 0%
  Population Membrane Permeable-Phenotype (%): 0%
  Population Mitochondria Different-Phenotype (%): 88.89%
  Population Normal (%): 100%
  Population Pyknosed Nuclei (%): 95.27% and 92.97%
  Population Tubulin-Different-Phenotype (%): 100%
  Total Cell Count: 317 and 128
[1]; [8]
  Population Apoptotic (%): 27.27% and 48.81%
  Population Fragmented Nuclei (%): 2.27% and 3.2%
  Population Healthy Nuclei (%): 75% and 29.6%
  Population Hoechst High Intensity Objects (%): 0.21% and 1.57%
  Population Membrane Permeable-Phenotype (%): 1.38% and 2.7%
  Population Mitochondria Different-Phenotype (%): 68.6% and 81.08%
  Population Mitotic Cells (%): 72.73% and 51.19%
  Population Normal (%): 99.79% and 98.43%
  Population Pyknosed Nuclei (%): 22.73% and 67.2%
[1]; [9]
  Population Apoptotic (%): 62.54% and 87.16%
  Population Fragmented Nuclei (%): 1.6% and 9.02%
  Population Healthy Nuclei (%): 7.99% and 9.02%
  Population Hoechst High Intensity Objects (%): 0%
  Population Membrane Permeable-Phenotype (%): 0% and 8.33%
  Population Mitochondria Different-Phenotype (%): 92% and 91.67%
  Population Mitotic Cells (%): 37.46% and 12.84%
  Population Normal (%): 100%
  Population Pyknosed Nuclei (%): 90.42% and 81.95%
  Population Tubulin-Different-Phenotype (%): 52% and 91.67%
  Total Cell Count: 313 and 133
[2]; [4]
  Population Apoptotic (%): 28.57% and 18.75%
  Population Fragmented Nuclei (%): 3.31% and 3.57%
  Population Healthy Nuclei (%): 78.68% and 58.33%
  Population Hoechst High Intensity Objects (%): 0%
  Population Membrane Permeable-Phenotype (%): 17.76% and 17.35%
  Population Mitotic Cells (%): 71.43% and 81.25%
  Population Normal (%): 100%
  Population Pyknosed Nuclei (%): 18.01% and 38.1%
  Population Tubulin-Different-Phenotype (%): 40.65% and 72.45%
  Total Cell Count: 272 and 168
[2]; [5]
  Population Apoptotic (%): 77.85% and 68.91%
  Population Fragmented Nuclei (%): 0.93% and 0.8%
  Population Healthy Nuclei (%): 3.43% and 4%
  Population Hoechst High Intensity Objects (%): 0%
  Population Membrane Permeable-Phenotype (%): 36.36% and 80%
  Population Mitochondria Different-Phenotype (%): 0%
  Population Mitotic Cells (%): 22.15% and 31.09%
  Population Normal (%): 100%
  Population Pyknosed Nuclei (%): 95.64% and 95.2%
  Population Tubulin-Different-Phenotype (%): 72.73% and 60%
  Total Cell Count: 321 and 125
[2]; [6]
  Population Apoptotic (%): 29.58% and 27.12%
  Population Fragmented Nuclei (%): 2.58% and 2.73%
  Population Healthy Nuclei (%): 77.08% and 65.03%
  Population Hoechst High Intensity Objects (%): 0.29% and 0%
  Population Membrane Permeable-Phenotype (%): 4.09% and 6.72%
  Population Mitotic Cells (%): 70.42% and 72.88%
  Population Normal (%): 99.71% and 100%
  Population Pyknosed Nuclei (%): 20.34% and 32.24%
  Population Tubulin-Different-Phenotype (%): 29% and 47.06%
  Total Cell Count: 350 and 183
[2]; [7]
  Population Apoptotic (%): 83.51% and 81.55%
  Population Fragmented Nuclei (%): 1.89% and 2.42%
  Population Healthy Nuclei (%): 6.6% and 14.52%
  Population Hoechst High Intensity Objects (%): 0%
  Population Membrane Permeable-Phenotype (%): 23.81% and 50%
  Population Mitochondria Different-Phenotype (%): 9.52% and 5.56%
  Population Mitotic Cells (%): 16.49% and 18.45%
  Population Normal (%): 100%
  Population Pyknosed Nuclei (%): 91.51% and 83.06%
  Population Tubulin-Different-Phenotype (%): 71.43% and 33.33%
  Total Cell Count: 318 and 124
[2]; [8]
  Population Apoptotic (%): 50% and 61.97%
  Population Fragmented Nuclei (%): 3.8% and 3.81%
  Population Healthy Nuclei (%): 77.4% and 62.38%
  Population Hoechst High Intensity Objects (%): 0.2% and 0%
  Population Membrane Permeable-Phenotype (%): 1.55% and 4.58%
  Population Mitotic Cells (%): 50% and 38.03%
  Population Normal (%): 99.8% and 100%
  Population Pyknosed Nuclei (%): 18.8% and 33.81%
  Total Cell Count: 501 and 210
[2]; [9]
  Population Apoptotic (%): 89.1% and 93.88%
  Population Fragmented Nuclei (%): 2.94% and 5.04%
  Population Healthy Nuclei (%): 46.08% and 53.78%
  Population Hoechst High Intensity Objects (%): 0%
  Population Mitochondria Different-Phenotype (%): 7.09% and 10.94%
  Population Mitotic Cells (%): 10.9% and 6.12%
  Population Normal (%): 100%
  Population Pyknosed Nuclei (%): 50.98% and 41.18%
  Population Tubulin-Different-Phenotype (%): 46.1% and 31.25%
  Total Cell Count: 306 and 119
[3]; [4]
  Population Apoptotic (%): 11.76% and 21.15%
  Population Fragmented Nuclei (%): 7.37% and 5.85%
  Population Healthy Nuclei (%): 53.46% and 68.78%
  Population Hoechst High Intensity Objects (%): 0%
  Population Membrane Permeable-Phenotype (%): 4.31% and 0.71%
  Population Mitochondria Different-Phenotype (%): 43.1% and 31.21%
  Population Mitotic Cells (%): 88.24% and 78.85%
  Population Normal (%): 100%
  Population Pyknosed Nuclei (%): 39.17% and 25.37%
  Population Tubulin-Different-Phenotype (%): 63.79% and 60.99%
  Total Cell Count: 217 and 205
[3]; [5]
  Population Apoptotic (%): 42.37% and 52.35%
  Population Fragmented Nuclei (%): 13.51% and 3.96%
  Population Healthy Nuclei (%): 22.7% and 22.28%
  Population Hoechst High Intensity Objects (%): 0%
  Population Mitochondria Different-Phenotype (%): 7.14% and 6.67%
  Population Mitotic Cells (%): 57.63% and 47.65%
  Population Normal (%): 100%
  Population Pyknosed Nuclei (%): 63.78% and 73.76%
  Population Tubulin-Different-Phenotype (%): 38.1% and 77.78%
  Total Cell Count: 185 and 202
[3]; [6]
  Population Apoptotic (%): 20% and 32.43%
  Population Fragmented Nuclei (%): 9.43% and 7.69%
  Population Healthy Nuclei (%): 68.03% and 74.52%
  Population Hoechst High Intensity Objects (%): 0%
  Population Membrane Permeable-Phenotype (%): 4.22% and 0%
  Population Mitochondria Different-Phenotype (%): 29.52% and 27.74%
  Population Mitotic Cells (%): 80% and 67.57%
  Population Normal (%): 100%
  Population Pyknosed Nuclei (%): 22.54% and 17.79%
  Population Tubulin-Different-Phenotype (%): 62.05% and 63.23%
  Total Cell Count: 244 and 208
[3]; [7]
  Population Apoptotic (%): 65.28% and 58.33%
  Population Fragmented Nuclei (%): 19.9% and 22.16%
  Population Healthy Nuclei (%): 43.37% and 59.28%
  Population Hoechst High Intensity Objects (%): 0%
  Population Mitochondria Different-Phenotype (%): 12.94% and 7.83%
  Population Mitotic Cells (%): 34.72% and 41.67%
  Population Normal (%): 100%
  Population Pyknosed Nuclei (%): 36.73% and 18.56%
  Population Tubulin-Different-Phenotype (%): 37.65% and 81.74%
  Total Cell Count: 196 and 194
[3]; [8]
  Population Fragmented Nuclei (%): 13.85% and 7.43%
  Population Healthy Nuclei (%): 77.7% and 84.65%
  Population Hoechst High Intensity Objects (%): 0%
  Population Membrane Permeable-Phenotype (%): 1.74% and 1.75%
  Population Mitochondria Different-Phenotype (%): 11.74% and 9.94%
  Population Mitotic Cells (%): 88% and 50%
  Population Normal (%): 100%
  Population Pyknosed Nuclei (%): 8.45% and 7.92%
  Population Tubulin-Different-Phenotype (%): 36.09% and 50.88%
  Total Cell Count: 296 and 202
[3]; [9]
  Population Apoptotic (%): 73.33% and 50%
  Population Fragmented Nuclei (%): 20.63% and 58.73%
  Population Healthy Nuclei (%): 71.43% and 38.1%
  Population Hoechst High Intensity Objects (%): 0%
  Population Mitotic Cells (%): 26.67% and 50%
  Population Normal (%): 100%
  Population Pyknosed Nuclei (%): 7.94% and 3.17%
  Population Tubulin-Different-Phenotype (%): 31.85% and 58.33%
  Total Cell Count: 189
